Activity calls are given as the source filed them. No cut-off for these calls is given here.
Key:
Plasmodium chabaudi = assay: Antimalarial activity against chloroquine-resistant Plasmodium chabaudi infected in mouse assessed as reversal of chloroquine-resistance at 10 mg/kg, po administered 4 days after post infection; type: functional, organism-based; set-up: dose 10 mg/kg
Outline: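 Mice infected with CQ-resistant P. chabaudi. Test compounds were given perorally at 10 mg/kg, alongside CQ at 3 mg/kg given intraperitoneally. Resistance reversal was read at day 4 after infection. Groups were compared by one-way ANOVA followed by Dunnett's test.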

[1] = target: T1, Glutathione reductase, putative (Plasmodium chabaudi) (UniProt A0A077YEX9); assay: Inhibition of Plasmodium chabaudi glutathione reductase assessed as residual reduced glutathione level after 30 mins in presence of glutathione S-transferase
Outline: (§1)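 Compounds were incubated with GSH, with or without GST, at 37 °C for 30 min. The residual GSH ratio was obtained from the absorbance of the medium.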

[2] = target: T1, Glutathione reductase, putative (Plasmodium chabaudi); assay: Inhibition of Plasmodium chabaudi glutathione reductase assessed as residual reduced glutathione level after 30 mins in absence of glutathione S-transferase; outline: as §1

T1 sequence (A0A077YEX9 as listed by the source): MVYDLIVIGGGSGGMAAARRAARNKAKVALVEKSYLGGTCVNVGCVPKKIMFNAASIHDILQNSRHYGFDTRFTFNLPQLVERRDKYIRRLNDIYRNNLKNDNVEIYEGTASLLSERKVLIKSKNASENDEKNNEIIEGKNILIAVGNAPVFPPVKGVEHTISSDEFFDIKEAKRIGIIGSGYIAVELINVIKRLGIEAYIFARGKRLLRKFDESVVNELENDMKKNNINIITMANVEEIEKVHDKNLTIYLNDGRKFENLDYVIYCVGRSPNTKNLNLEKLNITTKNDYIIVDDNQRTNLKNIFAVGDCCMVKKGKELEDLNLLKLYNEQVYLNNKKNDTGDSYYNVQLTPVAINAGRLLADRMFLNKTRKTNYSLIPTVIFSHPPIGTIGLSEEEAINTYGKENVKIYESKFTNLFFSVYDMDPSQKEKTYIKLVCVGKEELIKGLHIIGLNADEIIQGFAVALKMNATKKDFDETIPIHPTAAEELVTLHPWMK

Structure (SMILES) | Activity (Plasmodium chabaudi) | inhibition [1] | inhibition [2]
COc1ccc(/C=C2\C[C@@]3(O)[C@H]4Cc5ccc(O)c6c5[C@@]3(CCN4CC3CC3)[C@@H](O6)C2=O)cc1 | Active |  | 
O=C1[C@@H](Cc2ccccc2)C[C@@]2(O)[C@H]3Cc4ccc(O)c5c4[C@@]2(CCN3CC2CC2)[C@H]1O5 |  | inactive | inactive
O=C1/C(=C/c2ccccc2)C[C@@]2(O)[C@H]3Cc4ccc(O)c5c4[C@@]2(CCN3CC2CC2)[C@H]1O5 | Active |  | 
O=C1/C(=C/c2ccc(F)cc2)C[C@@]2(O)[C@H]3Cc4ccc(O)c5c4[C@@]2(CCN3CC2CC2)[C@H]1O5 | Active |  | 
